Data taken from ChEMBL document CHEMBL2203264, “Optimization of imidazo[4,5-b]pyridine-based kinase inhibitors: identification of a dual FLT3/Aurora kinase inhibitor as an orally bioavailable preclinical development candidate for the treatment of acute myeloid leukemia” (J Med Chem, 2012).

Experiments:
[1] = target: T1, Aurora kinase A (Homo sapiens, UniProt O14965); experiment: Inhibition of GST-tagged human Aurora A kinase expressed in baculovirus system
T1 sequence (O14965 whole entry): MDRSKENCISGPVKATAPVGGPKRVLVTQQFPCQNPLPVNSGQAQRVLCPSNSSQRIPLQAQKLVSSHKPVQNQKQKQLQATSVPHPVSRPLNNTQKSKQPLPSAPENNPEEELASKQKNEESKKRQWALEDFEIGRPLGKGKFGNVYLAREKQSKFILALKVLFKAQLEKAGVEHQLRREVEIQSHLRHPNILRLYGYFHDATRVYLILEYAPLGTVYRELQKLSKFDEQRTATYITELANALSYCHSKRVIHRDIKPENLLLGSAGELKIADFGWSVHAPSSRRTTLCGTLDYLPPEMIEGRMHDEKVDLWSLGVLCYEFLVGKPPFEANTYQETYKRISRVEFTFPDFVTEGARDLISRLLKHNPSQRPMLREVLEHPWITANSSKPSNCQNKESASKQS

[2] = system: SW-620; experiment: cells; conditions: Homo sapiens, SW-620, 72 h
[3] = Metabolic stability in human liver microsomes assessed as parent compound metabolism after 30 mins by LC-MS analysis; format: ADME, Microsome; conditions: read-out: Drug metabolism
In short: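 Test compound at 10 μM with pooled mixed-gender human liver microsomes (1 mg/mL protein), NADPH 1 mM, UDPGA 2.5 mM and MgCl2 3 mM in 10 mM PBS at 37 °C for 0 and 30 min. Controls omit NADPH/UDPGA. Compound remaining measured by LC–MS; reported as percent of parent metabolized at 30 min.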

[4] = target: hERG (KCNH2) (Homo sapiens, UniProt Q12809); experiment: Inhibition of human ERG at 10 uM by cell-based electrophysiology assay
Sequence of hERG (KCNH2) (Q12809 whole entry): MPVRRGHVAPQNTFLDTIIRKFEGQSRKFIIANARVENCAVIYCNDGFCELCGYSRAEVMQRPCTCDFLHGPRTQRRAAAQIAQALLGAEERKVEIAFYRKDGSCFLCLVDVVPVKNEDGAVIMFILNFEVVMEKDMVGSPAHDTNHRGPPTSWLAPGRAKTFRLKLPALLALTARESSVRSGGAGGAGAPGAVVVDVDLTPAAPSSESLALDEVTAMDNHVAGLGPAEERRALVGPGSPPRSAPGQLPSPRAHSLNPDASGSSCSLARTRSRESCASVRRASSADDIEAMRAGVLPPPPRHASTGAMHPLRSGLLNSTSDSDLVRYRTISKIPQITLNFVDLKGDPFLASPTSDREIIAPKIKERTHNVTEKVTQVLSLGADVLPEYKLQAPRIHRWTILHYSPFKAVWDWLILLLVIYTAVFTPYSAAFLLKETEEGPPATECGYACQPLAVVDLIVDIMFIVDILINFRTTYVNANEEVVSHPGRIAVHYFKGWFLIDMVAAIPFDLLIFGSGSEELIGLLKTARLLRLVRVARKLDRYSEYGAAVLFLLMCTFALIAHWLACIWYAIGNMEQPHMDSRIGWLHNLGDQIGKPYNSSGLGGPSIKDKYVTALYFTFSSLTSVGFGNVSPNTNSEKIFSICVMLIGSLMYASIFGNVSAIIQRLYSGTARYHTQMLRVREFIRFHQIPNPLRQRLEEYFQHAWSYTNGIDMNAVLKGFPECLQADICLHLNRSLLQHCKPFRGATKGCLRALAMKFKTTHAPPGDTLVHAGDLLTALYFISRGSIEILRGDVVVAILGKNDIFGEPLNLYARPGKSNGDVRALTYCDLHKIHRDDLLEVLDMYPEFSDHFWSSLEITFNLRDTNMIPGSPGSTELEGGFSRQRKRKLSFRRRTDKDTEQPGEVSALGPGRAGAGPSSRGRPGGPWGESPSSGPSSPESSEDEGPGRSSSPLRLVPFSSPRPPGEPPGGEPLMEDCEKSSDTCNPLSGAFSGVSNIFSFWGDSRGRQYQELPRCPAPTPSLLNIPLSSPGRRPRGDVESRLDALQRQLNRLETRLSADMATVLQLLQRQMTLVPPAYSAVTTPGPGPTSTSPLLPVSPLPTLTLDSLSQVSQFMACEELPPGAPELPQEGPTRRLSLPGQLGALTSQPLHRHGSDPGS

[5] = Metabolic stability in mouse liver microsomes assessed as parent compound metabolism after 30 mins by LC-MS analysis; format: ADME, Microsome; conditions: read-out: Drug metabolism
In short: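 Male CD1 mouse liver microsomes (1 mg/mL protein) incubated with 10 μM compound plus NADPH 1 mM, UDPGA 2.5 mM and MgCl2 3 mM in 10 mM PBS at 37 °C for 0 and 30 min. NADPH/UDPGA-free controls included. LC–MS quantitation of remaining compound; reported as percent parent metabolized after 30 min.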

[6] = Binding affinity to FLT3 ITD mutant
[7] = target: T2, Receptor-type tyrosine-protein kinase FLT3 (Homo sapiens, UniProt P36888)
T2 sequence (P36888 whole entry): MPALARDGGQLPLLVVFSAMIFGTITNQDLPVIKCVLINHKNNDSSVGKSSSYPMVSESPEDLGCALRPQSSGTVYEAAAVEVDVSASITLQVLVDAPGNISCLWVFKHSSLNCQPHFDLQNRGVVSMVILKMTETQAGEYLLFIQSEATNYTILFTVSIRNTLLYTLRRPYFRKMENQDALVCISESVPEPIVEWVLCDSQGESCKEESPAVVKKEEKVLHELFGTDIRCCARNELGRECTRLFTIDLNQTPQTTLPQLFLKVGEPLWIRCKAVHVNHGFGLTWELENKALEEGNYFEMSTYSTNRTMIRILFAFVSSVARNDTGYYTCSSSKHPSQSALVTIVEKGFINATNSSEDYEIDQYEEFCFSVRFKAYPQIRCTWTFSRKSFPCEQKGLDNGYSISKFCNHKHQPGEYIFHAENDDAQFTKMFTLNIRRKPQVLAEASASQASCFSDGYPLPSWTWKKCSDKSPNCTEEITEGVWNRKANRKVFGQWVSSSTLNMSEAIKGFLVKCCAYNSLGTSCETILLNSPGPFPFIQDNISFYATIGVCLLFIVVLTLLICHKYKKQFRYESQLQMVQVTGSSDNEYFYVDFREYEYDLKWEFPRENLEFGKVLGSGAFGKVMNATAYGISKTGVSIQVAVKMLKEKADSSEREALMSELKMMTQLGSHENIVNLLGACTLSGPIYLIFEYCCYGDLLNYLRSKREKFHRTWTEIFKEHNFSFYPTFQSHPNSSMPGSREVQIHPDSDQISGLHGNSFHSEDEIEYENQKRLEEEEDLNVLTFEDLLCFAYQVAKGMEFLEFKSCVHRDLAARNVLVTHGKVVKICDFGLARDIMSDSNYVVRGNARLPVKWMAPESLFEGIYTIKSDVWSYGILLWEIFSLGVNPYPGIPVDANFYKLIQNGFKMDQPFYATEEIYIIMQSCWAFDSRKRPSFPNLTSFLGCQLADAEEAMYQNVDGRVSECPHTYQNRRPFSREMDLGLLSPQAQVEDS

[8] = target: Voltage-gated inwardly rectifying potassium channel KCNH2 (Homo sapiens, UniProt Q12809); experiment: Inhibition of human ERG by cell-based electrophysiology assay
Sequence of Voltage-gated inwardly rectifying potassium channel KCNH2 (Q12809 whole entry): as the sequence (Q12809 whole entry) above

SMILES | IC50 [1] [nM] | GI50 [2] [nM] | metabolised at 0.5 h [3] [%] | inhibition at 10 µM [4] [%] | metabolised at 0.5 h [5] [%] | Kd [6] [nM] | Kd [7] [nM] | IC50 [8] [µM]
Cc1cc(CN2CCN(c3c(Cl)cnc4nc(-c5ccnn5C)[nH]c34)CC2)no1 | 147 | 3190 | – | – | – | – | – | –
Cc1nn(C)cc1-c1nc2ncc(Cl)c(N3CCN(Cc4cnccn4)CC3)c2[nH]1 | 27 | 1090 | 76 | 23 | 99 | – | – | –
Cc1cc(CN2CCN(c3c(Cl)cnc4[nH]c(-c5cccc(OCCN(C)C)c5)nc34)CC2)no1 | 130 | 850 | 18 | 88 | 23 | – | – | –
CC(=O)N1CCN(c2ccc(-c3nc4ncc(Br)c(N5CCN(Cc6cc(C)on6)CC5)c4[nH]3)cc2)CC1 | 9 | 758 | 94 | 92 | 25 | – | – | –
CCn1cc(-c2nc3ncc(Cl)c(N4CCN(Cc5cc(C)on5)CC4)c3[nH]2)cn1 | 41 | 2180 | 22 | 51 | 16 | – | – | –
Cc1cc(CN2CCN(c3c(Cl)cnc4[nH]c(-c5cnn(CC(F)F)c5)nc34)CC2)no1 | 45 | 1600 | 0 | 82 | 12 | – | – | –
Cc1nc(CN2CCN(c3c(Cl)cnc4[nH]c(-c5cn(C)nc5C)nc34)CC2)no1 | – | – | 20 | – | 58 | – | – | –
Cc1cc(CN2CCN(c3c(Cl)cnc4[nH]c(-c5cccc(N6CCN(C)CC6)c5)nc34)CC2)no1 | 26 | 667 | 24 | – | 40 | 26 | 5.4 | 9.5
Cc1nn(C)cc1-c1nc2c(N3CCN(Cc4ncn(C)n4)CC3)c(Cl)cnc2[nH]1 | 93 | 3140 | 24 | 14 | 97 | – | – | –
Cc1cc(CN2CCN(c3c(Cl)cnc4[nH]c(-c5ccoc5)nc34)CC2)no1 | 68 | 6500 | – | – | – | – | – | –
Cc1cc(CN2CCN(c3c(Cl)cnc4nc(-c5cccc(CN6CCOCC6)c5)[nH]c34)CC2)no1 | 47 | 113 | 71 | 15 | 69 | – | – | –
Cc1nn(C)cc1-c1nc2c(N3CCN(Cc4ncon4)CC3)c(Cl)cnc2[nH]1 | – | – | 22 | – | 67 | – | – | –
Cc1cc(CN2CCN(c3c(Cl)cnc4nc(-c5ccc(N6CCN(C)CC6)cc5)[nH]c34)CC2)no1 | – | 570 | 89 | – | 25 | – | – | –
Cc1cc(CN2CCN(c3c(Cl)cnc4[nH]c(-c5cnn(C)c5)nc34)CC2)no1 | 45 | 1800 | – | – | – | 66 | 12 | –
Cc1cc(CN2CCN(c3c(Cl)cnc4nc(-c5cccc(CN(C)C)c5)[nH]c34)CC2)no1 | 54 | 840 | 36 | 85 | 29 | – | – | –
Cc1cc(CN2CCN(c3c(Br)cnc4[nH]c(-c5ccc(N6CCOCC6)cc5)nc34)CC2)no1 | 7 | 860 | 99 | – | 50 | – | – | –

SMILES | IC50 [1] [nM] | GI50 [2] [nM] | metabolised at 0.5 h [3] [%] | inhibition at 10 µM [4] [%] | metabolised at 0.5 h [5] [%] | Kd [6] [nM] | Kd [7] [nM] | IC50 [8] [µM]
COCCN1CCN(c2ccc(-c3nc4ncc(Br)c(N5CCN(Cc6cc(C)on6)CC5)c4[nH]3)cc2)CC1 | 12 | 1000 | 69 | 54 | 66 | – | – | –
Cc1cc(CN2CCN(c3c(Cl)cnc4[nH]c(-c5cn(C)nc5C5CC5)nc34)CC2)no1 | 4 | – | 64 | – | 80 | – | – | –
Cc1nn(C)cc1-c1nc2ncc(Cl)c(N3CCN(Cc4nonc4C)CC3)c2[nH]1 | 6 | 250 | 54 | 50 | 91 | – | – | –
Cc1cc(CN2CCN(c3c(Cl)cnc4nc(-c5cc(C)on5)[nH]c34)CC2)no1 | 434 | 1150 | – | – | – | – | – | –
Cc1cc(CN2CCN(c3c(Cl)cnc4[nH]c(-c5cn(C)nc5C)nc34)CC2)no1 | 13 | 597 | 38 | – | 48 | 10 | 2.4 | 6.3
CCN1CCN(c2ccc(-c3nc4c(N5CCN(Cc6cc(C)on6)CC5)c(Cl)cnc4[nH]3)cc2)CC1 | 6 | 461 | 72 | 68 | 37 | – | – | –
Cc1cc(CN2CCN(c3c(Cl)cnc4[nH]c(-c5cnn(C(C)C)c5)nc34)CC2)no1 | 35 | 2220 | 17 | 71 | 30 | – | – | –
Cc1cc(CN2CCN(c3c(Br)cnc4nc(-c5nc(C)oc5C)[nH]c34)CC2)no1 | 2200 | 4570 | – | – | – | – | – | –
Cc1cc(CN2CCN(c3c(Br)cnc4[nH]c(-c5cncn5C)nc34)CC2)no1 | 15 | 2180 | – | – | – | 62 | 14 | –
Cc1cc(CN2CCN(c3c(Cl)cnc4nc(-c5ccc(N6CCN(C)CC6)c(F)c5)[nH]c34)CC2)no1 | 11 | 380 | 68 | 37 | 20 | – | – | –
Cc1nn(C)cc1-c1nc2c(N3CCN(Cc4cncnc4)CC3)c(Cl)cnc2[nH]1 | 22 | 950 | 50 | 32 | 78 | 15 | 5.9 | –
Cc1cc(CN2CCN(c3c(Cl)cnc4nc(-c5ccn(C)n5)[nH]c34)CC2)no1 | 118 | 2600 | – | – | – | – | – | –
Cc1cc(CN2CCN(c3c(Br)cnc4nc(-c5ccc(N6CCN(C)CC6)cc5)[nH]c34)CC2)no1 | – | – | 86 | 75 | 36 | 4.9 | 1.2 | –
Cc1cc(CN2CCN(c3c(Br)cnc4nc(-c5csnn5)[nH]c34)CC2)no1 | 600 | 20000 | – | – | – | – | – | –
Cc1cc(CN2CCN(c3c(Cl)cnc4[nH]c(-c5ccc(N6CCN(C)CC6)cc5F)nc34)CC2)no1 | 87 | 7500 | 99 | 81 | 65 | – | – | –
Cc1cc(CN2CCN(c3c(Cl)cnc4nc(-c5nccn5C)[nH]c34)CC2)no1 | 564 | 16300 | – | – | – | – | – | –
